# In ChEMBL document CHEMBL1629690, “Development of hexadecyloxypropyl tenofovir (CMX157) for treatment of infection caused by wild-type and nucleoside/nucleotide-resistant HIV” (Antimicrob Agents Chemother, 2010):
# How the values were obtained:
# PBMC [1] = assay: Cellular uptake in human PBMC at 10 uM after 24 hrs by MS/MS analysis; assay type: ADME, cell-based
# How it was run: (§1)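 Human PBMCs, unstimulated or PHA/IL-2-stimulated, at 2 × 10^6 cells/ml in RPMI 1640 with 15% FBS, exposed 24 h at 37°C to final 0.01, 0.1, 1.0 or 10 μM of the prodrug, or 1.0 or 10 μM tenofovir. After cold saline washes the cells were counted and 1 × 10^7-cell pellets made. TFV, TFV-MP and TFV-PP were measured by ion-pairing LC with positive-ion electrospray MS as pmol/10^6 cells.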
# PBMC [2] = assay: Cellular uptake in PHA/IL-2-stimulated human PBMC at 10 uM after 24 hrs by MS/MS analysis; assay type: ADME, cell-based
# How it was run: (§2)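 PHA-stimulated (4 μg/ml PHA, 48 to 72 h; 20 U/ml rhIL-2) human PBMCs at 2 × 10^6 cells/ml in RPMI 1640 with 15% FBS, given tenofovir or prodrug (final 0.01 to 10 μM) for 24 h at 37°C. Cells washed three times in cold 0.9% NaCl, counted, and 1 × 10^7 cell aliquots pelleted. TFV, TFV-MP and TFV-PP were separated by ion-pairing reverse-phase LC and detected by positive-ion electrospray MS. Output is pmol per 10^6 cells.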
# [3] = test system: Human immunodeficiency virus 1; assay: Antiviral activity against HIV1 subtype B isolate 92TH014 infected in human MDM […] by MTS assay; assay type: functional, organism-based; conditions: Human immunodeficiency virus 1, isolate 92TH014
# [4] = test system: Human immunodeficiency virus 1; assay: Antiviral activity against HIV1 isolate JR-CSF infected in human MDM […] by MTS assay; assay type: functional; conditions: Human immunodeficiency virus 1, JRCSF ISOLATE
# [5] = test system: Human immunodeficiency virus 1; assay: Antiviral activity against HIV1 isolate JR-CSF infected in human PBMC after 48 to 72 hrs by MTS assay in presence of 15% human serum; assay type: functional; conditions: Human immunodeficiency virus 1, JRCSF ISOLATE
# How it was run: (§3)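 This is the PHA/IL-2 PBMC assay run with JR-CSF preincubated with 8 × 10^6 pooled cells for 1 h at 37°C. Cells were then spinoculated at 200 × g for 1 h and held 2 h more. Infected cells (2.5 × 10^4) were added, without virus washout, to wells holding uninfected PBMCs and compound. Medium had 15% FBS, plus 0, 10, 15, 20 or 30% human serum.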
# PBMC [6] = assay: Cellular uptake in human PBMC at 0.1 uM assessed as TFV-diphosphate after 24 hrs by MS/MS analysis; assay type: ADME, cell-based; how it was run: as §1
# [7] = test system: Human immunodeficiency virus 1; assay: Antiviral activity against HIV1 subtype B isolate ADA infected in human PBMC after 48 to 72 hrs by MTS assay; assay type: functional, organism-based; conditions: Human immunodeficiency virus 1, isolate ADA
# How it was run: (§4)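 Fresh donor PBMCs, HIV- and HBV-seronegative, were stimulated with 4 μg/ml PHA for 48 to 72 h and kept on 20 U/ml rhIL-2. Cells pooled from at least two donors were seeded at 5 × 10^4 per well and infected at MOI ~0.1. Nine compound concentrations were run in triplicate wells for 7 days.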
# [8] = test system: Human immunodeficiency virus 1; assay: Antiviral activity against HIV1 subtype C isolate 91IN101 infected in human PBMC after 48 to 72 hrs by MTS assay; assay type: functional, organism-based; conditions: Human immunodeficiency virus 1, isolate 93IN101; in the assay text read “93IN101” for “91IN101”; how it was run: as §4
# [9] = test system: Human immunodeficiency virus 1; assay: Antiviral activity against HIV1 isolate JR-CSF infected in human PBMC after 48 to 72 hrs by MTS assay in presence of 10% human serum; assay type: functional; conditions: Human immunodeficiency virus 1, JRCSF ISOLATE; how it was run: as §3
# PBMC [10] = assay: Cellular uptake in human PBMC at 0.1 uM assessed as TFV level after 24 hrs by MS/MS analysis; assay type: ADME, cell-based; how it was run: as §1
# PBMC [11] = assay: Cellular uptake in PHA/IL-2-stimulated human PBMC at 0.01 uM assessed as TFV level after 24 hrs by MS/MS analysis; assay type: ADME, cell-based; conditions: BLD = below limit of detection
# How it was run: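 PHA/IL-2-stimulated PBMCs at 2 × 10^6 cells/ml (5 × 10^7 per flask) were exposed for 24 h at 37°C. Cells were washed three times in cold 0.9% NaCl and counted by trypan blue. Aliquots of 1 × 10^7 cells were pelleted. TFV, TFV-MP and TFV-PP were separated by ion-pairing reverse-phase gradient LC and detected by positive electrospray. Results are given as pmol/10^6 cells.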
# [12] = test system: Human immunodeficiency virus 1; assay: Antiviral activity against HIV1 isolate JR-CSF infected in human PBMC after 48 to 72 hrs by MTS assay; assay type: functional; conditions: Human immunodeficiency virus 1, JRCSF ISOLATE; how it was run: as §3
# [13] = test system: Human immunodeficiency virus 1; assay: Antiviral activity against HIV1 isolate JR-CSF infected in human PBMC after 48 to 72 hrs by MTS assay in presence of 20% human serum; assay type: functional; conditions: Human immunodeficiency virus 1, JRCSF ISOLATE; how it was run: as §3
# [14] = test system: Human immunodeficiency virus 1; assay: Antiviral activity against HIV1 subtype B isolate Ba-L infected in human MDM […] by MTS assay; assay type: functional, organism-based; conditions: Human immunodeficiency virus 1, isolate Ba-L
# [15] = test system: Human immunodeficiency virus 1; assay: Antiviral activity against HIV1 isolate JR-CSF infected in human PBMC after 48 to 72 hrs by MTS assay in presence of 30% human serum; assay type: functional; conditions: Human immunodeficiency virus 1, JRCSF ISOLATE; how it was run: as §3
# PBMC [16] = assay: Cellular uptake in PHA/IL-2-stimulated human PBMC at 10 uM assessed as TFV level after 24 hrs by MS/MS analysis; assay type: ADME, cell-based; how it was run: as §2
# PBMC [17] = assay: Cellular uptake in human PBMC at 0.01 uM assessed as TFV-monophosphate after 24 hrs by MS/MS analysis; assay type: ADME, cell-based; conditions: BLD = below limit of detection; how it was run: as §1
# [18] = test system: Human immunodeficiency virus 1; assay: Antiviral activity against HIV1 subtype B isolate Ba-L infected in human PBMC after 48 to 72 hrs by MTS assay; assay type: functional, organism-based; conditions: Human immunodeficiency virus 1, isolate Ba-L; how it was run: as §4
# PBMC [19] = assay: Cellular uptake in human PBMC at 0.01 uM assessed as TFV-diphosphate after 24 hrs by MS/MS analysis; assay type: ADME, cell-based; how it was run: as §1
# [20] = test system: Human immunodeficiency virus 1; assay: Antiviral activity against HIV1 subtype C isolate 93MW959 infected in human PBMC after 48 to 72 hrs by MTS assay; assay type: functional, organism-based; conditions: Human immunodeficiency virus 1, isolate 93MW959; how it was run: as §4
# PBMC [21] = assay: Cellular uptake in human PBMC at 1 uM assessed as TFV level after 24 hrs by MS/MS analysis; assay type: ADME, cell-based; how it was run: as §1
# [22] = test system: Human immunodeficiency virus 1; assay: Antiviral activity against HIV1 group O isolate BCF01 infected in human PBMC after 48 to 72 hrs by MTS assay; assay type: functional, organism-based; conditions: Human immunodeficiency virus 1, isolate BCF01; how it was run: as §4
compound,measurement,setting,value
C[C@H](Cn1cnc2c(N)ncnc21)OCP(=O)(O)O [TENOFOVIR ANHYDROUS],Drug uptake,PBMC [1],0.11 pmol/10^6 cells
same,Drug uptake,PBMC [2],0.09 pmol/10^6 cells
CCCCCCCCCCCCCCCCOCCCOP(=O)(O)CO[C@H](C)Cn1cnc2c(N)ncnc21 [TENOFOVIR EXALIDEX],EC50,[3],3.1 nM
same,EC50,[4],3.1 nM
same,EC50,[5],6.4 nM
same,Drug uptake,PBMC [6],0.07 pmol/10^6 cells
same,EC50,[7],1.5 nM
same,EC50,[8],2.8 nM
same,EC50,[9],4.6 nM
same,Drug uptake,PBMC [10],0.05 pmol/10^6 cells
same,Drug uptake,PBMC [11],BLD
same,EC50,[12],1.5 nM
same,EC50,[13],11 nM
same,EC50,[14],3.1 nM
same,EC50,[15],16 nM
same,Drug uptake,PBMC [16],1.9 pmol/10^6 cells
same,Drug uptake,PBMC [17],BLD
same,EC50,[18],1.5 nM
same,Drug uptake,PBMC [19],0.07 pmol/10^6 cells
same,EC50,[20],2.8 nM
same,Drug uptake,PBMC [21],0.07 pmol/10^6 cells
same,EC50,[22],5 nM
